Test results reported in ChEMBL document CHEMBL3120094, “The survival times of malaria-infected mice are prolonged more by several new two-carbon-linked artemisinin-derived dimer carbamates than by the trioxane antimalarial drug artemether” (2014).

Assays:
Type in all cases: functional
Plasmodium berghei [1] = experiment: Antimalarial activity against Plasmodium berghei ANKA infected in C57BL/6J mouse assessed as parasitemia level at 5 mg/kg, po administered after 24 hrs post infection measured after 30 days in presence of 15 mg/kg of mefloquine hydrochloride relative to control
Plasmodium berghei [2] = experiment: Antimalarial activity against Plasmodium berghei ANKA infected in C57BL/6J mouse assessed as decrease of parasitemia level at 5 mg/kg, po administered after 24 hrs post infection measured after 3 days in presence of 15 mg/kg of mefloquine hydrochloride relative to control; set-up: scale not given: the % may be the effect or the level left
Procedure, shortened: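 Male C57BL/6J mice, 5 weeks old and about 20 g, were infected with P. berghei ANKA (2 × 10⁷ parasitized erythrocytes). At 24 h they got one 200 μL oral dose: 5 mg/kg trioxane plus 15 mg/kg mefloquine hydrochloride in 7:3 Tween 80/ethanol diluted with water. Blood parasitemia was read on day 3 post-infection as % suppression versus untreated infected mice. Four mice per group.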

Plasmodium berghei [3] = experiment: Antimalarial activity against Plasmodium berghei ANKA infected in C57BL/6J mouse assessed as increase of host survival days at 5 mg/kg, po administered after 24 hrs post infection in presence of 15 mg/kg of mefloquine hydrochloride (reference value: 6.5 days)
Plasmodium berghei [4] = experiment: Antimalarial activity against Plasmodium berghei ANKA infected in C57BL/6J mouse assessed as decrease of parasitemia level at 15 mg/kg, po administered after 24 hrs post infection measured after 3 days relative to control; set-up: scale not given: the % may be the effect or the level left
Procedure, shortened: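 Male C57BL/6J mice, 5 weeks old and about 20 g, were infected with P. berghei ANKA at 2 × 10⁷ parasitized erythrocytes. At 24 h post-infection, 4 mice per group received a single oral 200 μL dose in 7:3 Tween 80/ethanol diluted in deionized water. The dose was trioxane 5 mg/kg with mefloquine hydrochloride 15 mg/kg. Parasitemia suppression was read on day 3 versus untreated infected mice.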

Plasmodium berghei [5] = experiment: Antimalarial activity against Plasmodium berghei ANKA infected in C57BL/6J mouse assessed as increase of host survival days at 15 mg/kg, po administered after 24 hrs post infection (reference value: 6.5 days)

Compound	Activity (Plasmodium berghei [1]) [%]	Activity (Plasmodium berghei [2]) [%]	Survival (Plasmodium berghei [3]) [days]	Activity (Plasmodium berghei [4]) [%]	Survival (Plasmodium berghei [5]) [days]
C[C@H]1[C@@H]([C@H](C[C@H]2O[C@@H]3O[C@@]4(C)CC[C@H]5[C@H](C)CC[C@@H]([C@H]2C)[C@@]35OO4)OC(=O)Nc2ccc(F)c(Cl)c2)O[C@@H]2O[C@@]3(C)CC[C@H]4[C@H](C)CC[C@@H]1[C@@]24OO3	8	>99.9	24.8	–	–
C[C@H]1[C@@H]([C@H](C[C@H]2O[C@@H]3O[C@@]4(C)CC[C@H]5[C@H](C)CC[C@@H]([C@H]2C)[C@@]35OO4)OC(=O)Nc2ccc(C#N)cc2)O[C@@H]2O[C@@]3(C)CC[C@H]4[C@H](C)CC[C@@H]1[C@@]24OO3	–	>99.9	17.8	–	–
C[C@H]1[C@@H]([C@H](C[C@H]2O[C@@H]3O[C@@]4(C)CC[C@H]5[C@H](C)CC[C@@H]([C@H]2C)[C@@]35OO4)OC(=O)Nc2cccc(F)c2)O[C@@H]2O[C@@]3(C)CC[C@H]4[C@H](C)CC[C@@H]1[C@@]24OO3	–	>99.9	20.3	–	–
C[C@H]1[C@@H]([C@H](C[C@H]2O[C@@H]3O[C@@]4(C)CC[C@H]5[C@H](C)CC[C@@H]([C@H]2C)[C@@]35OO4)OC(=O)Nc2ccc(C(F)(F)F)cc2)O[C@@H]2O[C@@]3(C)CC[C@H]4[C@H](C)CC[C@@H]1[C@@]24OO3	–	>99.9	10.8	–	–
C[C@H]1[C@@H]([C@H](C[C@H]2O[C@@H]3O[C@@]4(C)CC[C@H]5[C@H](C)CC[C@@H]([C@H]2C)[C@@]35OO4)OC(=O)Nc2ccc(F)c(F)c2)O[C@@H]2O[C@@]3(C)CC[C@H]4[C@H](C)CC[C@@H]1[C@@]24OO3	8	>99.9	25.5	–	–
C[C@H]1[C@@H]([C@@H](O)C[C@H]2O[C@@H]3O[C@@]4(C)CC[C@H]5[C@H](C)CC[C@@H]([C@H]2C)[C@@]35OO4)O[C@@H]2O[C@@]3(C)CC[C@H]4[C@H](C)CC[C@@H]1[C@@]24OO3	–	>99.9	25	–	–
C[C@H]1[C@@H]([C@H](C[C@H]2O[C@@H]3O[C@@]4(C)CC[C@H]5[C@H](C)CC[C@@H]([C@H]2C)[C@@]35OO4)OC(=O)Nc2cccc(Cl)c2)O[C@@H]2O[C@@]3(C)CC[C@H]4[C@H](C)CC[C@@H]1[C@@]24OO3	8	>99.9	26.8	–	–
OC(c1cc(C(F)(F)F)nc2c(C(F)(F)F)cccc12)C1CCCCN1 (configuration not stated) [MEFLOQUINE]	–	–	–	>99.9	20.3
C[C@H]1[C@@H]([C@H](C[C@H]2O[C@@H]3O[C@@]4(C)CC[C@H]5[C@H](C)CC[C@@H]([C@H]2C)[C@@]35OO4)OC(=O)Nc2ccc(Cl)cc2)O[C@@H]2O[C@@]3(C)CC[C@H]4[C@H](C)CC[C@@H]1[C@@]24OO3	–	>99.9	18.3	–	–
C[C@H]1[C@@H]([C@H](C[C@H]2O[C@@H]3O[C@@]4(C)CC[C@H]5[C@H](C)CC[C@@H]([C@H]2C)[C@@]35OO4)OC(=O)Nc2ccc(F)cc2)O[C@@H]2O[C@@]3(C)CC[C@H]4[C@H](C)CC[C@@H]1[C@@]24OO3	–	>99.9	18.8	–	–
C[C@H]1[C@@H]([C@H](O)C[C@H]2O[C@@H]3O[C@@]4(C)CC[C@H]5[C@H](C)CC[C@@H]([C@H]2C)[C@@]35OO4)O[C@@H]2O[C@@]3(C)CC[C@H]4[C@H](C)CC[C@@H]1[C@@]24OO3	–	>99.9	24.8	–	–
C[C@H]1[C@@H]([C@H](C[C@H]2O[C@@H]3O[C@@]4(C)CC[C@H]5[C@H](C)CC[C@@H]([C@H]2C)[C@@]35OO4)OC(=O)Nc2ccc([N+](=O)[O-])cc2)O[C@@H]2O[C@@]3(C)CC[C@H]4[C@H](C)CC[C@@H]1[C@@]24OO3	–	>99.9	22	–	–
C[C@H]1[C@@H]([C@H](C[C@H]2O[C@@H]3O[C@@]4(C)CC[C@H]5[C@H](C)CC[C@@H]([C@H]2C)[C@@]35OO4)OC(=O)Nc2cccc(C(F)(F)F)c2)O[C@@H]2O[C@@]3(C)CC[C@H]4[C@H](C)CC[C@@H]1[C@@]24OO3	–	>99.9	18	–	–
C[C@H]1[C@@H]([C@H](C[C@H]2O[C@@H]3O[C@@]4(C)CC[C@H]5[C@H](C)CC[C@@H]([C@H]2C)[C@@]35OO4)OC(=O)Nc2ccc(Br)cc2)O[C@@H]2O[C@@]3(C)CC[C@H]4[C@H](C)CC[C@@H]1[C@@]24OO3	–	>99.9	12.5	–	–
Cc1cc(NC(=O)O[C@@H](C[C@H]2O[C@@H]3O[C@@]4(C)CC[C@H]5[C@H](C)CC[C@@H]([C@H]2C)[C@@]35OO4)[C@H]2O[C@@H]3O[C@@]4(C)CC[C@H]5[C@H](C)CC[C@@H]([C@H]2C)[C@@]35OO4)ccc1F	–	>99.9	13.5	–	–
C[C@H]1[C@@H]([C@H](C[C@H]2O[C@@H]3O[C@@]4(C)CC[C@H]5[C@H](C)CC[C@@H]([C@H]2C)[C@@]35OO4)OC(=O)Nc2cc(F)cc(F)c2)O[C@@H]2O[C@@]3(C)CC[C@H]4[C@H](C)CC[C@@H]1[C@@]24OO3	–	>99.9	21.8	–	–
C[C@H]1[C@@H]([C@H](C[C@H]2O[C@@H]3O[C@@]4(C)CC[C@H]5[C@H](C)CC[C@@H]([C@H]2C)[C@@]35OO4)OC(=O)Nc2ccccc2)O[C@@H]2O[C@@]3(C)CC[C@H]4[C@H](C)CC[C@@H]1[C@@]24OO3	–	>99.9	17	–	–
